Assay results taken from ChEMBL document CHEMBL1221284, “Development of 2-pyrrolidinyl-N-methyl pyrimidones as potent and orally bioavailable HIV integrase inhibitors” (Bioorg Med Chem Lett, 2010).

How the values were obtained:
[1] = tested on: Human immunodeficiency virus 1; assay: Antiviral activity against HIV1 3B infected in human MT4 cells assessed as inhibition of viral infections in presence of 50 % normal human serum; assay type: functional; details: Human immunodeficiency virus 1, 3B, read-out: CIC95
In short: (§1)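 Spread assay measuring inhibition of HIV-1 IIIb infection spread in MT-4 T-lymphoid cell culture. The medium held 10% fetal bovine serum for line 3 and 50% normal human serum for line 4. The readout is the 95% inhibitory concentration (CIC95).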

[2] = Terminal phase half life in rat at 3 mg/kg, po and 3 mg/kg, iv; assay type: ADME, organism-based; details: in vivo, read-out: beta t1/2 (converted)
In short: (§2)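 The iv dose was given in DMSO/PEG400/H2O (20–40–40%) and the oral dose in 1% methylcellulose. Terminal-phase plasma half-life was taken from the iv administration and AUC from the oral administration.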

[3] = target: Human immunodeficiency virus type 1 integrase (Human immunodeficiency virus 1, UniProt Q7ZJM1); assay: Inhibition of HIV 1 recombinant integrase
In short: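 Recombinant HIV-1 integrase was pre-assembled on immobilized oligonucleotides. Inhibitor was added after assembly and washing. IC50 is the inhibitor concentration that reduces integrase activity by 50%.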

[4] = tested on: Human immunodeficiency virus 1; assay: Antiviral activity against HIV1 3B infected in human MT4 cells assessed as inhibition of viral infections in presence of 10% fetal bovine serum; assay type: functional; details: Human immunodeficiency virus 1, 3B, read-out: CIC95; in short: as §1
[5] = AUC in rat at 3 mg/kg, po and 3 mg/kg, iv; assay type: ADME, organism-based; details: plasma; in short: as §2
[6] = Oral bioavailability in rat at 3 mg/kg; assay type: ADME, organism-based; details: in vivo; in short: as §2
[7] = Plasma clearance in rat at 3 mg/kg, po and 3 mg/kg, iv; assay type: ADME, organism-based; in short: as §2
[8] = tested on: Human immunodeficiency virus 1; assay: Antiviral activity against HIV1 harboring integrase T66I and S153Y double mutant relative to wild type; assay type: functional
[9] = tested on: Human immunodeficiency virus 1; assay: Antiviral activity against HIV1 harboring integrase T125K and […] double mutant relative to wild type; assay type: functional
[10] = tested on: Human immunodeficiency virus 1; assay: Antiviral activity against HIV1 harboring integrase F121Y mutant relative to wild type
[11] = organism: Homo sapiens; assay: Plasma protein binding in human; details: read-out: PPB (converted)
[12] = Terminal phase half life in dog at 1 mg/kg, iv and 2 mg/kg, po; details: in vivo, read-out: beta t1/2 (converted)
[13] = tested on: Human immunodeficiency virus 1; assay: Antiviral activity against HIV1 harboring integrase N155S mutant relative to wild type; assay type: functional
[14] = tested on: Human immunodeficiency virus 1; assay: Antiviral activity against HIV1 harboring integrase T66I mutant relative to wild type; assay type: functional
[15] = AUC in dog at 1 mg/kg, iv and 2 mg/kg, po; details: plasma
[16] = tested on: Human immunodeficiency virus 1; assay: Antiviral activity against HIV1 harboring integrase V151I mutant relative to wild type; assay type: functional
[17] = Oral bioavailability in dog at 1 mg/kg; assay type: ADME, organism-based, Canis lupus familiaris; details: in vivo; in short: as §2
[18] = tested on: Human immunodeficiency virus 1; assay: Antiviral activity against HIV1 harboring integrase T125K mutant relative to wild type; assay type: functional
[19] = tested on: Human immunodeficiency virus 1; assay: Antiviral activity against HIV1 harboring integrase T66/L74M and V151L double mutant relative to wild type; assay type: functional
[20] = tested on: Human immunodeficiency virus 1; assay: Antiviral activity against HIV1 harboring integrase T66I and M154I double mutant relative to wild type; assay type: functional
[21] = Metabolic stability in rat liver microsomes assessed as oxidation rate after 1 hr in presence of NADPH; assay type: ADME, Microsome
In short: (§3)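 Rat liver microsomes (1 mg/mL) were incubated with test compound for 1 h. The cofactor was UDPGA for glucuronidation and NADPH for oxidation. Substrate loss was measured by LC/MS/MS and expressed as % of initial remaining.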

[22] = Metabolic stability in rat liver microsomes assessed as glucuronidation rate after 1 hr in presence of UDPGA; assay type: ADME, Microsome; in short: as §3
[23] = Plasma protein binding in rat; assay type: ADME, cell-free; details: read-out: PPB (converted)

Chain of Human immunodeficiency virus type 1 integrase (Q7ZJM1 whole entry): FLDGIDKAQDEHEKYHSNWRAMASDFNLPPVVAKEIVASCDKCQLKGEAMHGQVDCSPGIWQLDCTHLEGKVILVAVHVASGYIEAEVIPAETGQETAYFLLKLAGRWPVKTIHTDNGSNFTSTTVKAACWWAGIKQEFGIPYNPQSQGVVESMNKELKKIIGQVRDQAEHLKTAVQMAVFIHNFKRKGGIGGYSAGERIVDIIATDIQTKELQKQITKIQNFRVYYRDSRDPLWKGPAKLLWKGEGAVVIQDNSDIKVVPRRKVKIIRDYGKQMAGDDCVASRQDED

SMILES	half-life [2] [h]	IC50 [3] [nM]	AUC [5] [µM·h]	bioavailability [6] [%]	clearance [7] [mL/min/kg]	IC95 [1] [nM]	IC95 [4] [nM]	other results
CC(=O)N1C[C@@H](F)C[C@H]1c1nc(C(=O)NCc2ccc(F)c(C)c2)c(O)c(=O)n1C	1.4	27	0.5	17	39	31	16	–
CC(=O)N1C[C@@H](F)C[C@H]1c1nc(C(=O)NCc2ccc(C)c(Cl)c2)c(O)c(=O)n1C	3	32	3.7	94	29	46	5	Ratio IC50 [8]: 0.8; Ratio IC50 [9]: 3.5; Ratio IC50 [10]: 1.5; fraction unbound [11]: 0.022; half-life [12]: 1.2 h; Ratio IC50 [13]: 8; Ratio IC50 [14]: 1; AUC [15]: 6.4 µM·h; Ratio IC50 [16]: 1; bioavailability [17]: 80%; Ratio IC50 [18]: 1; Ratio IC50 [19]: 2.5; Ratio IC50 [20]: 0.8
COC(=O)N1C[C@@H](F)C[C@H]1c1nc(C(=O)NCc2ccc(C)c(Cl)c2)c(O)c(=O)n1C	7.4	20	1.2	10	9.9	63	16	–
Cn1c([C@@H]2C[C@H](F)CN2Cc2ccon2)nc(C(=O)NCc2ccc(F)cc2)c(O)c1=O	–	10	–	–	–	625	156	–
CC(=O)N1C[C@@H](F)C[C@H]1c1nc(C(=O)NCc2ccc(F)cc2)c(O)c(=O)n1C	0.3	15	1.2	31	64	17	14	Ratio IC50 [8]: 5; Ratio IC50 [9]: 15; remaining at 1 h [21]: 40%; fraction unbound [11]: 0.21; remaining at 1 h [22]: 43%; Ratio IC50 [13]: 15; fraction unbound [23]: 0.37; Ratio IC50 [19]: 10; Ratio IC50 [20]: 2
COC(=O)N1C[C@@H](F)C[C@H]1c1nc(C(=O)NCc2ccc(F)cc2)c(O)c(=O)n1C	0.6	10	1.2	44	46	63	31	–
Cn1c([C@@H]2C[C@H](F)CN2S(C)(=O)=O)nc(C(=O)NCc2ccc(F)cc2)c(O)c1=O	–	15	–	–	–	125	31	–
CN(C)S(=O)(=O)N1C[C@@H](F)C[C@H]1c1nc(C(=O)NCc2ccc(F)cc2)c(O)c(=O)n1C	–	9	–	16	64	125	31	–
CC(=O)N1C[C@@H](F)C[C@H]1c1nc(C(=O)NCc2ccc(F)c(Cl)c2)c(O)c(=O)n1C	0.7	24	0.5	20	43	17	3	Ratio IC50 [8]: 3; Ratio IC50 [9]: 17; Ratio IC50 [10]: 4; half-life [12]: 7.1 h; Ratio IC50 [13]: 31; Ratio IC50 [14]: 2; AUC [15]: 2.8 µM·h; Ratio IC50 [16]: 1; bioavailability [17]: 34%; Ratio IC50 [18]: 1; Ratio IC50 [19]: 31; Ratio IC50 [20]: 3

The next lines start with results.

half-life [2] [h]	IC50 [3] [nM]	AUC [5] [µM·h]	bioavailability [6] [%]	clearance [7] [mL/min/kg]	SMILES	IC95 [1] [nM]	IC95 [4] [nM]	other results
1.5	19	1.3	25	21	COC(=O)N1C[C@@H](F)C[C@H]1c1nc(C(=O)NCc2ccc(F)c(Cl)c2)c(O)c(=O)n1C	31	16	–
–	20	–	–	–	Cn1c([C@@H]2C[C@H](F)CN2C2CC2)nc(C(=O)NCc2ccc(F)cc2)c(O)c1=O	250	63	–
–	10	–	–	–	CN(C)C(=O)N1C[C@@H](F)C[C@H]1c1nc(C(=O)NCc2ccc(F)cc2)c(O)c(=O)n1C	125	125	–
0.2	10	2.3	18	77	Cn1c([C@@H]2C[C@H](F)CN2C(=O)c2cnccn2)nc(C(=O)NCc2ccc(F)cc2)c(O)c1=O	16	16	–
1.6	21	0.2	19	138	CN(C)C(=O)C(=O)N1C[C@@H](F)C[C@H]1c1nc(C(=O)NCc2ccc(F)cc2)c(O)c(=O)n1C	16	16	–
–	23	4.5	–	21	CN1C[C@@H](F)C[C@H]1c1nc(C(=O)NCc2ccc(F)cc2)c(O)c(=O)n1C	125	63	half-life [12]: 3.7 h; AUC [15]: 23.1 µM·h; bioavailability [17]: 116%
